Data published in ChEMBL document CHEMBL1132993, “Novel benzofuran and benzothiophene biphenyls as inhibitors of protein tyrosine phosphatase 1B with antihyperglycemic properties” (J Med Chem, 2000).

Experiments:
[1] = biological target: T1, Tyrosine-protein phosphatase non-receptor type 1 (Homo sapiens) (UniProt P18031); experiment: In vitro inhibitory activity against recombinant human Protein Tyrosine Phosphatase 1b at a concentration of 1 uM
T1 sequence (whole entry): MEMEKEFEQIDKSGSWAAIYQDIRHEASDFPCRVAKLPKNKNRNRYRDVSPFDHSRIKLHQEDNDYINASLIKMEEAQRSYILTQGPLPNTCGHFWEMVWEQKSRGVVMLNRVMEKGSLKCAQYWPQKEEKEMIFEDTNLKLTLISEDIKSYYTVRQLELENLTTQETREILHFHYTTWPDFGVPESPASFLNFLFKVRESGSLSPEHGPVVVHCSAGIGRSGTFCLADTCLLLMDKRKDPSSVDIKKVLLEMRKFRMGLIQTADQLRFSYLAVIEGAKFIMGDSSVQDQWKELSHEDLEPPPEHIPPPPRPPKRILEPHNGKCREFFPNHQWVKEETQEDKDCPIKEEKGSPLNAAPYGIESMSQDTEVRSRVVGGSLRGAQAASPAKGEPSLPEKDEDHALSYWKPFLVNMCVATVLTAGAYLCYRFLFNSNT
How it was run: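 Recombinant human PTP1B was preincubated 10 min at 37 °C with compound at 1 µM, then given 50 µM tri-phosphorylated insulin receptor dodecapeptide for 30 min at 37 °C. Liberated phosphate was measured by malachite green-molybdate absorbance at 650 nm, in quadruplicate. Values are inhibition expressed as percent of phosphatase control.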

[2] = biological target: T1, Tyrosine-protein phosphatase non-receptor type 1 (Homo sapiens); conditions: 0.25 uM
Mus musculus [3] = experiment: Percentage decrease in plasma glucose in the ob/ob mouse model at 100 mg/kg/day administered per orally; assay type: functional; conditions: route oral
How it was run: (§1)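 Genetically obese C57 B1/6J ob/ob diabetic mice, four to six per group, dosed orally once daily for 4 days. Plasma glucose is expressed as percent change relative to the vehicle-treated group, with p < 0.05 versus vehicle. Changes that are not significant are generally less than -15%. Ciglitazone served as the reference standard.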

[4] = biological target: T2, Tyrosine-protein phosphatase non-receptor type 1 (Homo sapiens, UniProt P18031); experiment: In vitro inhibitory activity against human recombinant protein tyrosine phosphatase 1b (PTP1B)
T2 sequence (P18031 whole entry): T1 sequence (whole entry)
How it was run: (§2)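 Recombinant human PTP1B, diluted in pH 7.4 Tris-HCl/EDTA/β-mercaptoethanol buffer, preincubated 10 min at 37 °C with compound in HEPES pH 7.4. Reaction ran 30 min at 37 °C. Released phosphate was read by malachite green-ammonium molybdate at 650 nm, in quadruplicate. IC50 came from four-parameter logistic regression.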

[5] = biological target: T2, Tyrosine-protein phosphatase non-receptor type 1; experiment: in vitro inhibitory activity against recombinant human Protein Tyrosine Phosphatase 1b
How it was run: as §2, with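 “7.4. Substrate was the insulin receptor 1142-1153 dodecapeptide phosphorylated at Y1146/1150/1151, 50 µM final.” for “7.4.”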

Mus musculus [6] = experiment: percentage decrease in plasma glucose in the ob/ob mouse model at 25 mg/kg/day administered per orally; assay type: functional; conditions: route oral; how it was run: as §1
Mus musculus [7] = experiment: percentage decrease in plasma glucose in the ob/ob mouse model at 100 mg/kg/day administered per orally; assay type: functional; conditions: route oral; how it was run: as §1
[8] = in vitro inhibitory activity against PTP-a
[9] = in vitro inhibitory activity against He-PTP
[10] = biological target: Dual specificity protein phosphatase 3 (Homo sapiens, UniProt P51452); experiment: in vitro inhibitory activity against Dual specificity protein phosphatase 3
Sequence of Dual specificity protein phosphatase 3 (P51452 whole entry): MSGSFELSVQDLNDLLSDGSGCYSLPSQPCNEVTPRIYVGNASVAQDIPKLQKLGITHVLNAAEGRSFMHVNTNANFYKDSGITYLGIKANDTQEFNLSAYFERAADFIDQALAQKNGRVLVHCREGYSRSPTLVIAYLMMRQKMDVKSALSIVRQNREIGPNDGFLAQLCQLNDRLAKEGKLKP

[11] = biological target: Receptor-type tyrosine-protein phosphatase F (Homo sapiens, UniProt P10586); experiment: in vitro inhibitory activity against LAR
Sequence of Receptor-type tyrosine-protein phosphatase F (P10586 whole entry): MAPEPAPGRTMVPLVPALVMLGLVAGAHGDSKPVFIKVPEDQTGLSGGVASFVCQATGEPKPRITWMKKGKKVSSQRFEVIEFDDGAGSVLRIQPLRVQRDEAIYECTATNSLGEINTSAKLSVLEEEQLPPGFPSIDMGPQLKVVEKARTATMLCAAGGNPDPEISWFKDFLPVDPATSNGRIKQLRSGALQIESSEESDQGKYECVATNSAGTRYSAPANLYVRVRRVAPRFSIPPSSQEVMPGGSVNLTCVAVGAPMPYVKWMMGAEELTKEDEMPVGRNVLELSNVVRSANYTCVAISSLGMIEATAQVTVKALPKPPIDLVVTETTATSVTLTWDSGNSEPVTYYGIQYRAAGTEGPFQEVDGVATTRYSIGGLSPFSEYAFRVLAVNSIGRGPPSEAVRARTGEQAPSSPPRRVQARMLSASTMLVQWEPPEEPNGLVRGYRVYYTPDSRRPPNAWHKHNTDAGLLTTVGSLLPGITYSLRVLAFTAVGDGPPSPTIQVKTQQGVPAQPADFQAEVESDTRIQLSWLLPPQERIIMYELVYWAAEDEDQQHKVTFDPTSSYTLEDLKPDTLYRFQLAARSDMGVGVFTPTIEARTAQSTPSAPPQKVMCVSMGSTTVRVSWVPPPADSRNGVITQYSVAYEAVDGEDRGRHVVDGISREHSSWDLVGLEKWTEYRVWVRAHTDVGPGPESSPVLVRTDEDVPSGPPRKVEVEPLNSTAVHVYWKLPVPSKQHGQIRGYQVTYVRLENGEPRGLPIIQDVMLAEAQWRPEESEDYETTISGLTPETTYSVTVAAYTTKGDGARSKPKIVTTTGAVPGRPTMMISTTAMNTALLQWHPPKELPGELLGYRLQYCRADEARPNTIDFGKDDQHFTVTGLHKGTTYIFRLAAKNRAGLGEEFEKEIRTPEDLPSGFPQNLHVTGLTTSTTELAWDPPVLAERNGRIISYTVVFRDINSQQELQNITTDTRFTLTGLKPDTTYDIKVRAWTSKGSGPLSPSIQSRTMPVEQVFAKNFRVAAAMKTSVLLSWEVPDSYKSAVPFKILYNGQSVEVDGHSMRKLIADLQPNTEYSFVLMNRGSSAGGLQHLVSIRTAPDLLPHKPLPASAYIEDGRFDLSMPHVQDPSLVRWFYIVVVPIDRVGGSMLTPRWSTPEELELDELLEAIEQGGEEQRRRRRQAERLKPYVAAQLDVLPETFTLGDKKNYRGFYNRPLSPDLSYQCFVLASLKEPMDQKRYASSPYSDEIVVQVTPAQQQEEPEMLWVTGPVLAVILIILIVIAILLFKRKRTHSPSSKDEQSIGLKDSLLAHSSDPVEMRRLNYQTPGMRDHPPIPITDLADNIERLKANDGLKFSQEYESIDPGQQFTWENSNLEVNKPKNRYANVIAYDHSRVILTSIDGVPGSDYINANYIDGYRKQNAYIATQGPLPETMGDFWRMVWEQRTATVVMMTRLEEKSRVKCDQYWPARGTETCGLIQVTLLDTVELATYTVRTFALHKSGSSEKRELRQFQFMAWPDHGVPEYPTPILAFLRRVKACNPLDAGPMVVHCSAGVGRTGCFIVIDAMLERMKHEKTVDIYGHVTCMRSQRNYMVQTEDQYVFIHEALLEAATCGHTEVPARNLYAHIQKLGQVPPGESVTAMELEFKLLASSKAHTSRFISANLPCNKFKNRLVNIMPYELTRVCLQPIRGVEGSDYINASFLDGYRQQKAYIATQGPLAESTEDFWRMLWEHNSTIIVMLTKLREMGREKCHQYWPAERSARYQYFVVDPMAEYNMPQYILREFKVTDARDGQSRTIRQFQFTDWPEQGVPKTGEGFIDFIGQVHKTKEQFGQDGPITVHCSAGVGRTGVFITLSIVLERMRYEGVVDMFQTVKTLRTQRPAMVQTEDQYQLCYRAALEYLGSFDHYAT

Mus musculus [12] = experiment: percentage decrease in plasma glucose in the ob/ob mouse model at 25 mg/Kg/day administered per orally; assay type: functional; how it was run: as §1
[13] = biological target: T1, Tyrosine-protein phosphatase non-receptor type 1 (Homo sapiens); conditions: 0.1 uM

For `Oc1c(Br)cc(-c2ccc(-c3c(Cc4ccccc4)oc4ccccc34)cc2)cc1Br`, the Average inhibition [1] was -43.

With `O=C(O)[C@H](Cc1ccccc1)Oc1ccc(-c2ccc(-c3c(Cc4ccc(F)cc4)oc4ccccc34)cc2)cc1` the Average inhibition [2] was -38.

`Cc1oc(-c2ccc(C(F)(F)F)cc2)nc1-c1ccc(-c2ccc(OCC(=O)O)cc2)cc1` showed a Decrease (Mus musculus [3]) of 40% and an IC50 [4] of 800 nM.

With `O=C(O)CCC(=O)Nc1cc(-c2ccc(-c3c(Cc4ccccc4)oc4ccccc34)cc2)ccc1O` the IC50 [5] was 920 nM.

`O=C(O)[C@@H](Cc1ccccc1)Oc1ccc(-c2ccc(-c3nc4cccnc4n3Cc3ccccc3)cc2)cc1` gave an Average inhibition [1] of -19.

For `O=C(O)/C=C\C(=O)Nc1cc(-c2ccc(-c3c(Cc4ccccc4)oc4ccccc34)cc2)ccc1O`, the IC50 [5] was 460 nM.

In the case of `O=C(O)[C@H](Cc1ccccc1)Oc1ccc(-c2ccc(-c3c(Cc4ccccc4)oc4ccccc34)cc2)cc1`, the Decrease (Mus musculus [6]) is reported as 27%, the Decrease (Mus musculus [7]) is reported as 40% and the IC50 [8] is reported as 33.7 µM. The IC50 [9] was 7.1 µM, the IC50 [10] was 15.9 µM and the IC50 [11] was 3.25 µM.

Compound `CCCCCCC(Oc1c(Br)cc(-c2ccc(-c3c(Cc4ccccc4)oc4ccccc34)cc2)cc1Br)C(=O)O` (stereo not drawn) has an IC50 [4] of 23 nM and a Decrease (Mus musculus [12]) of 27%.

In the case of `Oc1ccc(-c2ccc(-c3c(Cc4ccccc4)oc4ccccc34)cc2)cc1Br`, the Average inhibition [1] is reported as -59.

`C[C@@H](Oc1ccc(-c2ccc(-c3c(Cc4ccccc4)oc4ccccc34)cc2)cc1)C(=O)O` gave a Decrease (Mus musculus [7]) of 39% and a Decrease (Mus musculus [12]) of -1%.

Compound `O=C(O)[C@@H](Cc1ccccc1)Oc1ccc(-c2ccc(-c3c(C(O)c4ccccc4)oc4ccccc34)cc2)cc1` (stereo partly drawn) has a Decrease (Mus musculus [7]) of -1%, an IC50 [4] of 110 nM and a Decrease (Mus musculus [12]) of 21%.

Work on `O=C(O)CCNc1cc(-c2ccc(-c3c(Cc4ccccc4)oc4ccccc34)cc2)ccc1OCCc1ccccc1` yielded an IC50 [4] of 140 nM and a Decrease (Mus musculus [12]) of 17%.

`CC(Cc1ccccc1)(Oc1ccc(-c2ccc(-c3c(Cc4ccccc4)oc4ccccc34)cc2)cc1)C(=O)O` (stereo not drawn) showed a Decrease (Mus musculus [7]) of 28% and a Decrease (Mus musculus [12]) of 30%.

`CCCc1cc(-c2ccc(-c3c(Cc4ccccc4)oc4ccccc34)cc2)ccc1O[C@@H](Cc1ccccc1)C(=O)O` showed an Average inhibition [13] of -59.

`O=C(O)[C@@H](Cc1ccccc1)Oc1ccc(-c2ccc(-c3c(Cc4ccc(O)cc4O)sc4ccccc34)cc2)cc1` gave an IC50 [4] of 120 nM and a Decrease (Mus musculus [12]) of 20%.
